The target of this assay is T1, purified mLYPLAL1 (Mus musculus, UniProt Q3UFF7).
T1 sequence (Q3UFF7 1-239): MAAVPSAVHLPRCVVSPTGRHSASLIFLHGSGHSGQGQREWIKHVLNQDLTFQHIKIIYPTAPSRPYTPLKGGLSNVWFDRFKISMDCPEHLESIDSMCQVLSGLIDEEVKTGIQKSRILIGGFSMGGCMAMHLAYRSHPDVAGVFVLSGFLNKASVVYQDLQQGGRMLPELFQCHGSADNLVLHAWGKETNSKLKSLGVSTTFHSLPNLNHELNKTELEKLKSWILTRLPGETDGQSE
In words: NanoDSF thermal stability assay. Type of assay: binding. To be noted: recombinant mLYPLAL1. In short, it runs like this:
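Purified mouse LYPLAL1 (2.3 μM final) in PBS pH 7.4 with varying test compound concentrations (2% DMSO final) in capillaries. Intrinsic-fluorescence nanoDSF over a 20–95°C ramp at 1°C/min. Kd estimated by isothermal analysis of the unfolding data.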

For `COc1ccc(S(=O)(=O)n2nc(NCc3ccc(Cl)cc3)nc2N)cc1` [Compound 80, 3-(4-chlorobenzyl)amino-1-((4-methoxyphenyl)sulfonyl)-5-amino-1H-1,2,4-triazole], the “effect on thermal stability of mLYPLAL1” value is reported as “not seen”.

These data come from PMC7442688 (Nature chemical biology, 2020).
